PMC2988655 (Journal of immunology (Baltimore, Md. : 1950), 2010)
Read-outs that look alike come from different tables or passages of the source. Where a SMILES comes first, the peptide text is derived from it. [ ]: non-standard residue; d: D form. The star is where a group is joined. Sta = CC(C)C[C@H](N)[C@@H](O)CC(=O)O; Isovaleryl = CC(C)CC(=O)*; CH2Cl = ClC*

Experiments:
[1] = system: HLA-I presentation of M. tuberculosis epitopes by H37Rv-eGFP-infected DCs; experiment: cells; assay type: cell-based, human; details: for inhibition at 10 µg/mL: Homo sapiens, T-cell
DCs = experiment: Toxicity of inhibitor to DCs; assay type: cell-based; details: human DCs
Outline: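 Human DCs were derived from leukapheresis PBMCs. Adherent PBMCs were cultured 5 d with GM-CSF (10 ng/ml) and IL-4 (10 ng/ml) in RPMI 1640 with 10% pooled human serum, 4 mM L-glutamine and gentamicin (50 μg/ml).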

[2] = biological target: Purified 20S immunoproteasomes (Homo sapiens, UniProt P28062+P28065+P40306); experiment: In vitro proteasome digestion of CFP10_2–21; assay type: biochemical; details: epoxomicin 1 μM, 20 h, 37°C
[3] = system: CD8^+ T cells present in PBMCs; details: PBMCs of the donor from whom the clone was derived; cited from earlier work
TAP = biological target: T1, TAP (Homo sapiens, UniProt Q03518+Q03519); experiment: ICP47-mediated TAP inhibition, intracellular IFN-γ staining of T cell clones; assay type: cell-based; details: adenovirus-ICP47-transduced DCs pulsed with 0.25–1 μg/ml cognate peptides
T1 sequence (Q03518 1-748): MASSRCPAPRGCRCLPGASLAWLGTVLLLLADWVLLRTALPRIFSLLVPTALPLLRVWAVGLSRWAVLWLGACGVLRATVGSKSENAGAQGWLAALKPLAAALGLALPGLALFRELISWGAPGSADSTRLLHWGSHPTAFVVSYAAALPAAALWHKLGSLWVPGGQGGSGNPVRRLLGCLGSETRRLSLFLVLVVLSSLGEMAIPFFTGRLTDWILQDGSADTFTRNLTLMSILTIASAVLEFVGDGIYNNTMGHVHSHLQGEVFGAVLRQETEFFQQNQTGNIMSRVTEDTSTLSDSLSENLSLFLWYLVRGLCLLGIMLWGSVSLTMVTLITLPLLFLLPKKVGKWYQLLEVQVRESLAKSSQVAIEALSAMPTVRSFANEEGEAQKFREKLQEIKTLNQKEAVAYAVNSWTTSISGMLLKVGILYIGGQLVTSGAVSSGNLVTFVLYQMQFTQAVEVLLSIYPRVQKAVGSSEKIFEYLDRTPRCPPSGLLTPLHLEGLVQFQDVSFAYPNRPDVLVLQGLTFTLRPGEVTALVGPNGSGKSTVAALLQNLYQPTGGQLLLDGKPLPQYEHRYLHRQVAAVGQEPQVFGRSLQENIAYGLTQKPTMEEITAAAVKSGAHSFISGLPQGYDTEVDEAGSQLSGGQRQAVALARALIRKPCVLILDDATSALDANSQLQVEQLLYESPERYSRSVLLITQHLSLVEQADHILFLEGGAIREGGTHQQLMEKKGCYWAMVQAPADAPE
T1 sequence (Q03519 1-686): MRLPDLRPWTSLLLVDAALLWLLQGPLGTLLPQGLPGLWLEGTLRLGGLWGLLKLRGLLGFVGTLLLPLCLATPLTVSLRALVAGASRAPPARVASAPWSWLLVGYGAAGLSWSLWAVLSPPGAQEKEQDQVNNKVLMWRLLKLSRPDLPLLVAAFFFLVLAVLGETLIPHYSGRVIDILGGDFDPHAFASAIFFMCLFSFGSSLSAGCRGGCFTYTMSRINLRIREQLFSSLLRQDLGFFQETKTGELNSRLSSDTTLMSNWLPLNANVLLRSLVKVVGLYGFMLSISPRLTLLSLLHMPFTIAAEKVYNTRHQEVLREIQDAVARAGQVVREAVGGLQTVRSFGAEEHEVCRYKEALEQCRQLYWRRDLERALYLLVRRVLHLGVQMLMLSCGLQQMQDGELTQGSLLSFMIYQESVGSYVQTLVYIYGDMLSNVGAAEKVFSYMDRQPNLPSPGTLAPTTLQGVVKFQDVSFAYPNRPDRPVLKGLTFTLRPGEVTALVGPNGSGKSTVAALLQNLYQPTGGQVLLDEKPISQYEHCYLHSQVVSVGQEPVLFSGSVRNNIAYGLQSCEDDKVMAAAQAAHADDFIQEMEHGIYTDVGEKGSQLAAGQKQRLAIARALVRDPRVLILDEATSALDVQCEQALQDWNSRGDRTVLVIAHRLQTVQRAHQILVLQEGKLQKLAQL

[4] = […], AAF-CMK at highest possible nontoxic dose, data not shown
[5] = cycloheximide 10 μg/ml, […], Fig. 5

With `C[C@H](N)C(=O)N[C@@H](C)C(=O)N[C@@H](Cc1ccccc1)C(=O)CCl` [AAF-CMK] (H-Ala-Ala-Phe-CH2Cl) the “Effect on presentation of the EsxJ24–34 or CFP10_75–83 epitope” value [1, 4] was “no effect”.
With `CO/C1=C\C(C)=C\[C@@H](C)[C@@H](O)[C@@H](C)C/C(C)=C/C=C/[C@H](OC)[C@@H]([C@@H](C)[C@@H](O)[C@H](C)[C@@]2(O)C[C@@H](O)[C@H](C)[C@@H](C(C)C)O2)OC1=O` [Bafilomycin, bafilomycin] the “Effect on presentation of all of the epitopes examined” value ([1]; […], BFA 0.1 μg/ml, bafilomycin 0.2 μM, Fig. 1) was “did not significantly inhibit”.
For `C[C@@H]1C[C@@H]([C@H](O)CC2CC(=O)NC(=O)C2)C(=O)[C@@H](C)C1` [Cycloheximide, cycloheximide], the inhibition at 10 µg/mL ([1]; read-out: Inhibition of presentation of epitope CFP10_2–12) was over 70%, the inhibition at 10 µg/mL ([1]; read-out: Inhibition of presentation of epitope EsxJ24–34) was over 70% and the “Effect on presentation of the HLA-E–presented epitope” value [1, 5] was “enhanced presentation”. The “Effect on presentation of the epitope CFP10_2–9” value [1, 5] was “only slightly inhibited”.
With `CC[C@H](C)[C@H](NC(=O)[C@H]([C@@H](C)CC)N(C)C(C)=O)C(=O)N[C@H](C(=O)N[C@@H](CC(C)C)C(=O)[C@@]1(C)CO1)[C@@H](C)O` [Epoxomicin, epoxomicin] the “Effect on presentation of CFP10_2–9 and Ag85B144–153 epitopes” value ([1]; epoxomicin 1–10 μM, […], Fig. 2) was “ablated”, the “Highest dose that was nontoxic to DCs” value (DCs) was 10 µM and the “Effect on amount of CFP10_2–11 generated from CFP10_2–21 by proteasomes” value ([2]; IFN-γ ELISPOT and LC-MS) was “drastically reduced”. For the same compound, the “Effect on generation of CFP10_2–12 from CFP10_2–21 by proteasomes” value ([2]; detectible by T cell assay but not LC-MS) was “enhanced the generation”.
With `CCN(CC)CCCC(C)Nc1ccnc2cc(Cl)ccc12` (stereo not shown) [chloroquine] the “Effect on presentation of the EsxJ24–34 or CFP10_75–83 epitope” value [1] was “neither of these epitopes was inhibited”.
With `CC(=O)N[C@@H](CC(C)C)C(=O)N[C@@H](CC(C)C)C(=O)N[C@H](C=O)CCCNC(=N)N` [leupeptin] the “Effect on presentation of the EsxJ24–34 or CFP10_75–83 epitope” value [1, 4] was “did not block”.
With `CC(C)CC(=O)N[C@H](C(=O)N[C@H](C(=O)N[C@@H](CC(C)C)[C@@H](O)CC(=O)N[C@@H](C)C(=O)N[C@@H](CC(C)C)[C@@H](O)CC(=O)O)C(C)C)C(C)C` [pepstatin A] (Isovaleryl-VV[Sta]A[Sta]-OH) the “Effect on presentation of the EsxJ24–34 or CFP10_75–83 epitope” value [1, 4] was “did not block”.
For AEMKTDAA [CFP10_2–9], the “Ex Vivo Frequency of CD8+ T cells present in PBMCs specific for the indicated epitope” value [3] is given as 1/102.
For EMKTDAATL [CFP10_3–11], the “Ex Vivo Frequency of CD8+ T cells present in PBMCs specific for the indicated epitope” value [3] is given as 1/646.
With “ICP47: HSV-1–encoded protein, prevents peptide binding to cytosolic face of TAP; expressed from an adenovirus vector” the “Effect on presentation of cognate peptide to CD8+ T cell clones” value (TAP) was “no effect”.
